# Laboratory results published in ChEMBL document CHEMBL4400528, “Discovery and Optimization of Selective and in Vivo Active Inhibitors of the Lysophosphatidylserine Lipase α/β-Hydrolase Domain-Containing 12 (ABHD12)” (J Med Chem, 2019).
# Activity calls are given as the source filed them. The calls are words filed in the database; no cut-off is given here.
# Experiments:
# [1] = target: T1, Lysophosphatidylserine lipase ABHD12 (Mus musculus) (UniProt Q99LR1); test: Binding affinity to ABHD12 in mouse brain membrane proteome at 0.016 to 10 uM incubated for 45 mins by CuAAC fluorescence dependent gel-based competitive ABPP assay; type: cell membranes
# T1 sequence (whole entry): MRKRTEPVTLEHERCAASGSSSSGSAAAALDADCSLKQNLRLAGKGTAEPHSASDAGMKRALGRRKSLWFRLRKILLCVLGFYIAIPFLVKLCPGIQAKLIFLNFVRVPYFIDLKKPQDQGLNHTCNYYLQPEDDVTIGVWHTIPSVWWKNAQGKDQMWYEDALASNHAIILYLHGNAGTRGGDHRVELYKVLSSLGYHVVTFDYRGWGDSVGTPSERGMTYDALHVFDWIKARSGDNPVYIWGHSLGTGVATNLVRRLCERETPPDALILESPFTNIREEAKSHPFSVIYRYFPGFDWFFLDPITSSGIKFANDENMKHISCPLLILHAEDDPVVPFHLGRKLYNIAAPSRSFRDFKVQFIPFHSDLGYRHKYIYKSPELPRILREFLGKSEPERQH
# In short: (§1)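 Mouse brain membrane proteome (1 mg/mL) preincubated with inhibitor for 45 min at 37 °C. Labelled with FP-Rh (1 μM) or JJH350 (2 μM) for 45 min at 37 °C. JJH350 samples were clicked to Rh-N3 (25 μM) by CuAAC for 60 min at room temperature. Read by 10% SDS-PAGE and in-gel fluorescence scanning. Band intensity taken relative to control (100%), and IC50 from log(inhibitor) vs normalized response.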
# [2] = target: T2, Lysophosphatidylserine lipase ABHD12 (Mus musculus, UniProt Q99LR1); test: Inhibition of FP-Rh probe binding to ABHD12 in mouse brain membrane proteome incubated for 45 mins by CuAAC fluorescence dependent gel-based competitive ABPP assay; type: cell membranes; in short: as §1
# T2 sequence (Q99LR1 whole entry): T1 sequence (whole entry)
# [3] = target: T3, Monoacylglycerol lipase ABHD6 (Mus musculus) (UniProt Q8R2Y0); test: Binding affinity to ABHD6 in mouse brain membrane proteome at 0.016 to 10 uM incubated for 45 mins by CuAAC fluorescence dependent gel-based competitive ABPP assay; type: cell membranes; in short: as §1
# T3 sequence (whole entry): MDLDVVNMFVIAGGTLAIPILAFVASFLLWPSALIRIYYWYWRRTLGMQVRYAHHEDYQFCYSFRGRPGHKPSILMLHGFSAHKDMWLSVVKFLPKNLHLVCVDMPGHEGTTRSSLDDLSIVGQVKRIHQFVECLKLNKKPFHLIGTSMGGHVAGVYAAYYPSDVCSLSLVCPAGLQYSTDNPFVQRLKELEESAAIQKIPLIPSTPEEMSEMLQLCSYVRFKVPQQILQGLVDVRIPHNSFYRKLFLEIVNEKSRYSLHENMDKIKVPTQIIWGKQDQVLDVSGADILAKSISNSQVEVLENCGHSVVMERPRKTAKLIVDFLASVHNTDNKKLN
# Mus musculus = test: In vivo inhibition of JJH350 binding to ABHD12 in mouse at 30 mg/kg, ip treated for 4 hrs by CuAAC based fluorescence scanning assay; type: functional, organism-based
# In short: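 Mice injected i.p. at 10 μL/g body weight with fresh suspension in EtOH/PEG40/DPBS 1:1:18. Anesthetized with isoflurane, killed by cervical dislocation, tissues harvested. Tissues dounce-homogenized in DPBS; membrane fraction from 16,000 x g spin. Labelled with JJH350, then CuAAC to rhodamine-azide, SDS-PAGE and fluorescence scanning.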
# [4] = target: T4, Lysophosphatidylserine lipase ABHD12 (Homo sapiens) (UniProt Q8N2K0); test: Inhibition of ABHD12 (unknown origin) expressed in HEK293T cell membranes at 10 uM using 17:1 lyso-PS as substrate preincubated for 20 mins followed by substrate addition measured after 30 mins by LC-MS analysis
# T4 sequence (whole entry): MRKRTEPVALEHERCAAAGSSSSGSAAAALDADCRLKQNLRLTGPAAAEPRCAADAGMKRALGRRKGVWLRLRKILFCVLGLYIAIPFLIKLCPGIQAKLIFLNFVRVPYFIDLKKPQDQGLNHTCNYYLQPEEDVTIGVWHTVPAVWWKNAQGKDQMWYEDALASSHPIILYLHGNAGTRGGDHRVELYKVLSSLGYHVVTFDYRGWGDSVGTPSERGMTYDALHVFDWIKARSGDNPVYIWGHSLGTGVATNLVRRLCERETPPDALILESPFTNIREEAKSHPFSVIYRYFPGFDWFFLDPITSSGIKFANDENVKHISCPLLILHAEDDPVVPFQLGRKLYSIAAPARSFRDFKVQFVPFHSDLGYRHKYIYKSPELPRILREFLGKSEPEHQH
# In short: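 Membranes from HEK293T overexpressing ABHD12 (0.25 mg/mL) in DPBS preincubated with compound for 20 min at room temperature. 17:1 lyso-PS added (100 μM final) and incubated 30 min at 37 °C. Quenched with 2:1 CHCl3/MeOH containing 1 nmol 15:0 FFA internal standard. Organic phase analyzed by LC-MS on C18 with NH4OH-containing gradient.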
# [5] = target: T2, Lysophosphatidylserine lipase ABHD12; test: Inhibition of JJH350 binding to ABHD12 in mouse brain membrane proteome incubated for 20 mins by CuAAC fluorescence dependent gel-based competitive ABPP assay; type: cell membranes
# In short: (§2)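 Brain membrane fraction (1 mg/mL; DPBS homogenate, 16,000 x g pellet) treated with inhibitor for 20 min at room temperature. JJH350 (2 μM) added for 45 min at 37 °C, then CuAAC with rhodamine-PEG3-azide, CuSO4, TBTA and TCEP for 1 h at room temperature. Run on 10% SDS-PAGE and read by in-gel fluorescence. ABHD12 band normalized to control-treated sample (100%); IC50 from log dose-response fit.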
# [6] = Drug level in mouse peripheral regions at 30 mg/kg, po; type: ADME, organism-based; conditions: in vivo, read-out: Drug uptake
# [7] = target: T4, Lysophosphatidylserine lipase ABHD12 (Homo sapiens); test: Inhibition of ABHD12 in PMA-differentiated human THP1 cells assessed as increase in IL-1beta production treated simultaneously with IFN-gamma/LPS for 24 hrs and measured 6 to 24 hrs after stimulation
# In short: (§3)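 THP-1 cells grown in RPMI/10% FBS/0.05 mM 2-mercaptoethanol, plated 2.5×10^6 per well. Treated 24 h with 150 ng/mL PMA, washed, rested 24 h. Polarized to M1 with 20 ng/mL IFN-γ plus 10 pg/mL LPS for 24 h. Compound or DMSO (test 0.1–1 μM) present at every step. Media sampled 6 and 24 h after stimulation; cytokines by MSD V-Plex. Mean ± SEM, four biological experiments.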
# MDA-MB-231 = test: Cytotoxicity against human MDA-MB-231 cells assessed as effect on cell viability at 1 uM after 72 hrs by CellTiter-Glo assay; type: cell-based; conditions: mda-mb-231, 72 h
# In short: (§4)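 Cells seeded at 3,000 per well and left 24 h. Compounds then added at 0.1–10 μM final and incubated 72 h. Viability read by CellTiter-Glo luminescence and normalized to vehicle-treated controls.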
# [8] = Drug level in mouse peripheral regions at 30 mg/kg, ip; type: ADME, organism-based; conditions: in vivo, read-out: Drug uptake
# [9] = Drug level in mouse brain at 30 mg/kg, ip; type: ADME, organism-based; conditions: in vivo, read-out: Drug uptake
# [10] = Toxicity in mouse at 30 mg/kg, po; type: organism-based; conditions: in vivo
# [11] = target: T4, Lysophosphatidylserine lipase ABHD12 (Homo sapiens); test: Inhibition of ABHD12 in PMA-differentiated human THP1 cells assessed as increase in CCL4 production treated simultaneously with IFN-gamma/LPS for 24 hrs and measured 6 to 24 hrs after stimulation; in short: as §3
# [12] = Drug level in mouse brain at 30 mg/kg, po; type: ADME, organism-based; conditions: in vivo, read-out: Drug uptake
# [13] = target: T4, Lysophosphatidylserine lipase ABHD12 (Homo sapiens); test: Inhibition of ABHD12 in PMA-differentiated human THP1 cells assessed as increase in TNF-alpha production treated simultaneously with IFN-gamma/LPS for 24 hrs and measured 6 to 24 hrs after stimulation; in short: as §3
# HT-1080 = test: Cytotoxicity against human HT1080 cells assessed as effect on cell viability at 1 uM after 72 hrs by CellTiter-Glo assay; type: cell-based; conditions: ht-1080, 72 h; in short: as §4
# THP-1 = test: Cytotoxicity against human THP1 cells assessed as effect on cell viability at 1 uM after 72 hrs by CellTiter-Glo assay; type: cell-based; conditions: thp-1, 72 h; in short: as §4
# T98G = test: Cytotoxicity against human T98G cells assessed as effect on cell viability at 1 uM after 72 hrs by CellTiter-Glo assay; type: cell-based; in short: as §4
# [14] = target: T4, Lysophosphatidylserine lipase ABHD12 (Homo sapiens); test: Inhibition of ABHD12 in PMA-differentiated human THP1 cells assessed as increase in CCL3 production treated simultaneously with IFN-gamma/LPS for 24 hrs and measured 6 to 24 hrs after stimulation; in short: as §3
# [15] = Toxicity in mouse at 30 mg/kg, ip; type: organism-based; conditions: in vivo
# [16] = target: T1, Lysophosphatidylserine lipase ABHD12 (Mus musculus); test: Inhibition of JJH350 binding to ABHD12 in mouse brain membrane proteome at 10 uM after 20 mins by CuAAC based fluorescence scanning assay relative to control; type: cell membranes; in short: as §2
# [17] = target: T1, Lysophosphatidylserine lipase ABHD12 (Mus musculus); test: Inhibition of JJH350 binding to ABHD12 in mouse brain membrane proteome at 2 uM after 20 mins by CuAAC based fluorescence scanning assay relative to control; type: cell membranes; in short: as §2
# [18] = target: T4, Lysophosphatidylserine lipase ABHD12 (Homo sapiens); test: Inhibition of ABHD12 in PMA-differentiated human THP1 cells assessed as increase in TNF-alpha production at 1 uM treated simultaneously with IFN-gamma/LPS for 24 hrs and measured 6 to 24 hrs after stimulation; in short: as §3
# [19] = target: T4, Lysophosphatidylserine lipase ABHD12 (Homo sapiens); test: Inhibition of ABHD12 in PMA-differentiated human THP1 cells assessed as increase in CCL4 production at 1 uM treated simultaneously with IFN-gamma/LPS for 24 hrs and measured 6 to 24 hrs after stimulation; in short: as §3
# [20] = target: T4, Lysophosphatidylserine lipase ABHD12 (Homo sapiens); test: Inhibition of ABHD12 in PMA-differentiated human THP1 cells assessed as increase in CCL3 production at 1 uM treated simultaneously with IFN-gamma/LPS for 24 hrs and measured 6 to 24 hrs after stimulation; in short: as §3
# [21] = target: T4, Lysophosphatidylserine lipase ABHD12 (Homo sapiens); test: Inhibition of ABHD12 in PMA-differentiated human THP1 cells assessed as increase in IL-1beta production at 1 uM treated simultaneously with IFN-gamma/LPS for 24 hrs and measured 6 to 24 hrs after stimulation; in short: as §3
# [22] = target: T4, Lysophosphatidylserine lipase ABHD12 (Homo sapiens); test: Time dependent inhibition of FP-Rh binding to ABHD12 (unknown origin) expressed in HEK293T cell membranes by gel-based ABPP assay
smiles,measurement,setting,value
C#CCOc1ccc(N2CCN(C(=O)ON3C(=O)C4CN(C(=O)c5ccc(Oc6ccccc6)cc5)CCN4C3=O)CC2)cc1 (stereo unspecified),Activity,[1],Active
same,IC50,[2],400 nM
same,Activity,[3],Active
COc1ccc(N2CCN(C(=O)ON3C(=O)C4CN(C(=O)c5ccc(Oc6ccccc6)cc5)CCN4C3=O)CC2)cc1 (stereo unspecified),IC50,[2],320 nM
same,inhibition,Mus musculus,Active
Cc1cnc(N2CCN(NC(=S)Nc3cccnc3)CC2)c(Cl)c1,inhibition,[4],inactive
same,IC50,[5],> 50000 nM
FC(F)(F)Oc1ccc(Oc2ccnc(N3CCC(NC(=S)Nc4cccnc4)CC3)c2Cl)c(Cl)c1,concentration,[6],3 to 9 µM
same,inhibition,[7],Dose-dependent effect
same,Activity,MDA-MB-231,Non-Toxic
same,concentration,[8],3 to 9 µM
same,concentration,[9],3 to 9 µM
same,Activity,[10],Non-Toxic
same,IC50,[5],11 nM
same,inhibition,[11],Dose-dependent effect
same,concentration,[12],3 to 9 µM
same,inhibition,[13],Dose-dependent effect
same,Activity,HT-1080,Non-Toxic
same,Activity,THP-1,Non-Toxic
same,Activity,T98G,Non-Toxic
same,inhibition,[14],Dose-dependent effect
same,Activity,[15],Non-Toxic
FC(F)(F)c1cnc(N2CCCC(NC(=S)Nc3cccnc3)C2)c(Cl)c1 (stereo unspecified),inhibition,[16],4%
same,inhibition,[17],0%
FC(F)(F)Oc1ccc(Oc2ccnc(N3CCC[C@H](NC(=S)Nc4cccnc4)C3)c2Cl)c(Cl)c1,inhibition,[18],inactive
same,inhibition,[19],inactive
same,IC50,[5],> 100000 nM
same,inhibition,[20],inactive
same,inhibition,[21],inactive
CN(C(=S)Nc1cccnc1)C1CCN(c2ncc(C(F)(F)F)cc2Cl)CC1,inhibition,[16],61%
same,inhibition,[17],31%
FC(F)(F)c1cnc(N2CCC(NC(=S)Nc3ccccc3)CC2)c(Cl)c1,inhibition,[16],96%
same,inhibition,[17],66%
FC(F)(F)c1cnc(NCCCCNC(=S)Nc2cccnc2)c(Cl)c1,inhibition,[16],35%
same,inhibition,[17],12%
FC(F)(F)c1cnc(N2CCC(NC(=S)Nc3cccnc3)CC2)c(Cl)c1,TDI,[22],inactive
same,inhibition,[16],96%
same,IC50,[5],1100 nM
same,inhibition,[17],89%
FC(F)(F)c1cnc(NCCCCCNC(=S)Nc2cccnc2)c(Cl)c1,inhibition,[16],90%
same,inhibition,[17],54%
FC(F)(F)c1cnc(N2CCC(NC(=S)Nc3cccnc3)C2)c(Cl)c1 (stereo unspecified),inhibition,[16],12%
same,inhibition,[17],1%
FC(F)(F)c1cnc(N2CCCC(NC(=S)Nc3cccnc3)CC2)c(Cl)c1 (stereo unspecified),inhibition,[16],59%
same,inhibition,[17],9%
COc1ccc(N2CCN(C(=O)ON3C(=O)C4CN(Cc5ccc(Oc6ccccc6)cc5)CCN4C3=O)CC2)cc1 (stereo unspecified),IC50,[2],> 10000 nM
